Columns and labels:
[1] = Plasma concentration in rat at 10 mg/kg, po measured at 1 hr; assay type: ADME, organism-based; parameters: dose 10 mg/kg, route oral
[2] = target: Calcium/calmodulin-dependent protein kinase type IV (Homo sapiens, UniProt Q16566); experiment: Inhibition of human CAMK4
[3] = Plasma concentration in rat at 10 mg/kg, po measured at 6 hrs; assay type: ADME, organism-based; parameters: dose 10 mg/kg, route oral
[4] = target: RAC-alpha serine/threonine-protein kinase (Homo sapiens, UniProt P31749); experiment: Inhibition of human AKT1
hERG (KCNH2) [5] = target: T1, hERG (KCNH2) (Homo sapiens, UniProt Q12809); experiment: Inhibition of human ERG at 1 uM after 5 mins by voltage clamp assay relative to control
hERG (KCNH2) [6] = target: T1, hERG (KCNH2); experiment: Inhibition of human ERG expressed in mouse L929 cells at 10 uM by IonWorks assay relative to control; assay type: cell-based; conditions: mouse L929 cells expressing human ERG
hERG (KCNH2) [7] = target: T1, hERG (KCNH2); experiment: Inhibition of human ERG transfected in CHO cells at 5 ug/mL by rubidium efflux assay relative to control; assay type: cell-based; conditions: CHO cells transfected with human ERG
hERG (KCNH2) [8] = target: T1, hERG (KCNH2); experiment: Inhibition of human ERG transfected in CHO cells at 1.5 ug/mL by rubidium efflux assay relative to control; assay type: cell-based; conditions: CHO cells transfected with human ERG
[9] = target: Cannabinoid receptor 1 (Homo sapiens) (UniProt P21554); experiment: Inhibition of CB1 receptor (unknown origin) at 20 ug/mL relative to control
Cytochrome P450 2C9 [10] = target: T2, Cytochrome P450 2C9 (Homo sapiens, UniProt P11712); experiment: Time-dependent inhibition of CYP2C9 in human liver microsomes using tolbutamide as substrate incubated for 30 mins prior to substrate addition measured after 30 mins by LC-MS/MS analysis; assay type: ADME, Microsome
Cytochrome P450 3A4 [11] = target: T3, Cytochrome P450 3A4 (Homo sapiens, UniProt P08684); experiment: Time-dependent inhibition of CYP3A4 in human liver microsomes using 6beta-hydroxylase as substrate incubated for 30 mins prior to substrate addition measured after 30 mins by LC-MS/MS analysis; assay type: ADME, Microsome
Cytochrome P450 2C9 [12] = target: T2, Cytochrome P450 2C9; experiment: Inhibition of CYP2C9 in human liver microsomes using tolbutamide as substrate by LC-MS/MS analysis; assay type: ADME, Microsome
Cytochrome P450 2D6 = Cytochrome P450 2D6 (Homo sapiens, UniProt P10635); experiment: Inhibition of CYP2D6 in human liver microsomes using dextromethorphan as substrate by LC-MS/MS analysis; assay type: ADME, Microsome
Cytochrome P450 3A4 [13] = target: T3, Cytochrome P450 3A4; experiment: Inhibition of CYP3A4 in human liver microsomes using […] as substrate by LC-MS/MS analysis; assay type: ADME, Microsome
[14] = Tmax in rat at 10 mg/kg, po; assay type: ADME, organism-based; parameters: dose 10 mg/kg, route oral; conditions: in vivo
[15] = Cmax in rat at 10 mg/kg, po; assay type: ADME, organism-based; parameters: dose 10 mg/kg, route oral; conditions: in vivo
[16] = AUC in rat at 10 mg/kg, po; assay type: ADME, organism-based; parameters: dose 10 mg/kg, route oral; conditions: plasma
[17] = target: Vasopressin V2 receptor (Homo sapiens) (UniProt P30518); experiment: Inhibition of vasopressin V2 receptor (unknown origin) at 2 ug/mL relative to control
[18] = target: Vasopressin V1b receptor (Homo sapiens) (UniProt P47901); experiment: Inhibition of vasopressin V1b receptor (unknown origin) at 2 ug/mL relative to control
[19] = target: Vasopressin V1a receptor (Homo sapiens) (UniProt P37288); experiment: Inhibition of vasopressin V1a receptor (unknown origin) at 2 ug/mL relative to control
[20] = target: Oxytocin receptor (Homo sapiens) (UniProt P30559); experiment: Inhibition of oxytocin receptor (unknown origin) at 2 ug/mL relative to control
[21] = target: 5-hydroxytryptamine receptor 1A (Homo sapiens) (UniProt P08908); experiment: Inhibition of 5HT-1A receptor (unknown origin) at 2 ug/mL relative to control
[22] = target: Neuropeptide Y receptor type 5 (Homo sapiens) (UniProt Q15761); experiment: Inhibition of NPYY5 receptor (unknown origin) at 2 ug/mL relative to control
[23] = target: Muscarinic acetylcholine receptor M5 (Homo sapiens) (UniProt P08912); experiment: Inhibition of muscarinic M5 receptor (unknown origin) at 2 ug/mL relative to control
[24] = target: Muscarinic acetylcholine receptor M3 (Homo sapiens) (UniProt P20309); experiment: Inhibition of muscarinic M3 receptor (unknown origin) at 2 ug/mL relative to control
[25] = target: Muscarinic acetylcholine receptor M2 (Homo sapiens) (UniProt P08172); experiment: Inhibition of muscarinic M2 receptor (unknown origin) at 2 ug/mL relative to control
[26] = target: C-X-C chemokine receptor type 3 (Homo sapiens) (UniProt P49682); experiment: Inhibition of CXCR3 (unknown origin) at 2 ug/mL relative to control
[27] = Plasma concentration in rat at 10 mg/kg, po measured at 2 hrs; assay type: ADME, organism-based; parameters: dose 10 mg/kg, route oral
[28] = target: Alpha-2C adrenergic receptor (Homo sapiens) (UniProt P18825); experiment: Inhibition of adrenergic alpha-2C receptor (unknown origin) at 1 ug/mL relative to control
[29] = target: Alpha-2B adrenergic receptor (Homo sapiens) (UniProt P18089); experiment: Inhibition of adrenergic alpha-2B receptor (unknown origin) at 1 ug/mL relative to control
[30] = target: Alpha-1B adrenergic receptor (Homo sapiens) (UniProt P35368); experiment: Inhibition of adrenergic alpha-1B receptor (unknown origin) at 1 ug/mL relative to control
[31] = target: Adenosine receptor A1 (Homo sapiens) (UniProt P30542); experiment: Inhibition of adenosine A1 receptor (unknown origin) at 2 ug/mL relative to control
[32] = target: Ribosomal protein S6 kinase alpha-3 (Homo sapiens, UniProt P51812); experiment: Inhibition of human RSK2
[33] = target: Testis-specific serine/threonine-protein kinase 2 (Homo sapiens, UniProt Q96PF2); experiment: Inhibition of human TSSK2
[34] = target: Rho-associated protein kinase 2 (Homo sapiens, UniProt O75116); experiment: Inhibition of human ROCK2
[35] = target: Protein kinase C alpha type (Homo sapiens, UniProt P17252); experiment: Inhibition of human PKCA
[36] = target: Serine/threonine-protein kinase PLK3 (Homo sapiens, UniProt Q9H4B4); experiment: Inhibition of human PLK3
[37] = target: Serine/threonine-protein kinase 3 (Homo sapiens, UniProt Q13188); experiment: Inhibition of human MST2
[38] = target: Serine/threonine-protein kinase Nek2 (Homo sapiens, UniProt P51955); experiment: Inhibition of human NEK2
[39] = target: Hepatocyte growth factor receptor (Homo sapiens, UniProt P08581); experiment: Inhibition of human MET
[40] = target: Interleukin-1 receptor-associated kinase 4 (Homo sapiens, UniProt Q9NWZ3); experiment: Inhibition of human IRAK4
[41] = target: Mitogen-activated protein kinase 1 (Homo sapiens, UniProt P28482); experiment: Inhibition of human ERK2
[42] = target: Insulin-like growth factor 1 receptor (Homo sapiens, UniProt P08069); experiment: Inhibition of human IGF1R
[43] = target: Casein kinase I isoform delta (Homo sapiens, UniProt P48730); experiment: Inhibition of human CSNK1D
[44] = target: Cyclin-dependent kinase 2 (Homo sapiens, UniProt P24941); experiment: Inhibition of human CDK2
Outline: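 Biochemical kinase inhibition assay. Reported values are averages of duplicate or triplicate determinations, with a standard deviation of 10%.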

T1 sequence (Q12809 whole entry): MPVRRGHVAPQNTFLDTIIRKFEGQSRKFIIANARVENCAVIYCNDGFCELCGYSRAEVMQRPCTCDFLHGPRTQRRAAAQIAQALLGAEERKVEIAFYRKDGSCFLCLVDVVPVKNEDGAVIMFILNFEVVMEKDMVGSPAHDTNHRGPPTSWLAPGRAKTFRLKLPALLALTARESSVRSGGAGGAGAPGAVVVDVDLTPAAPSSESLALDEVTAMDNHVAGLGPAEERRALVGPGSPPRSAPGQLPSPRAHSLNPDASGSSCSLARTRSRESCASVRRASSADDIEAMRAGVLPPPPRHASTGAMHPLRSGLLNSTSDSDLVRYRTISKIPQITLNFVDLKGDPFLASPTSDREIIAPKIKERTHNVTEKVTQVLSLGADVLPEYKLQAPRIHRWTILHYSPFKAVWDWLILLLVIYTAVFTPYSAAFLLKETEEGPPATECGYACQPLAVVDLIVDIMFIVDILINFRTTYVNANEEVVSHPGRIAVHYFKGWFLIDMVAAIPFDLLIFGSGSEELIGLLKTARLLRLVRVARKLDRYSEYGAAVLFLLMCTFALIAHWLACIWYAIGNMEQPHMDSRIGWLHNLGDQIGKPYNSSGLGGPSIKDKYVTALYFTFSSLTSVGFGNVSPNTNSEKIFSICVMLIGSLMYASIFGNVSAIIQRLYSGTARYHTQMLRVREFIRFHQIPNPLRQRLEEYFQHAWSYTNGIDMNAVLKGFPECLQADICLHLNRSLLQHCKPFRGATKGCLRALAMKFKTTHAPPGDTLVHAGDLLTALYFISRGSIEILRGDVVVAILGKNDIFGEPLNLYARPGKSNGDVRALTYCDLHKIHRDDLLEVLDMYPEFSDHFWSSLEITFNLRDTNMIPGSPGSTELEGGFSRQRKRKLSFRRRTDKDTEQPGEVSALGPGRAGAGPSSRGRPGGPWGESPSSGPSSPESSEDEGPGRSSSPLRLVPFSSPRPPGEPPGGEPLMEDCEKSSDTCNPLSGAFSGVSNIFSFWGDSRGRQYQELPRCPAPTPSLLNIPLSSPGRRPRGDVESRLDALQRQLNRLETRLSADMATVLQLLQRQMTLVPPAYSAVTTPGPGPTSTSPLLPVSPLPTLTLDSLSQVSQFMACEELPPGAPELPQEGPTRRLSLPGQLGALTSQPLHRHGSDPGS
T3 sequence (P08684 whole entry): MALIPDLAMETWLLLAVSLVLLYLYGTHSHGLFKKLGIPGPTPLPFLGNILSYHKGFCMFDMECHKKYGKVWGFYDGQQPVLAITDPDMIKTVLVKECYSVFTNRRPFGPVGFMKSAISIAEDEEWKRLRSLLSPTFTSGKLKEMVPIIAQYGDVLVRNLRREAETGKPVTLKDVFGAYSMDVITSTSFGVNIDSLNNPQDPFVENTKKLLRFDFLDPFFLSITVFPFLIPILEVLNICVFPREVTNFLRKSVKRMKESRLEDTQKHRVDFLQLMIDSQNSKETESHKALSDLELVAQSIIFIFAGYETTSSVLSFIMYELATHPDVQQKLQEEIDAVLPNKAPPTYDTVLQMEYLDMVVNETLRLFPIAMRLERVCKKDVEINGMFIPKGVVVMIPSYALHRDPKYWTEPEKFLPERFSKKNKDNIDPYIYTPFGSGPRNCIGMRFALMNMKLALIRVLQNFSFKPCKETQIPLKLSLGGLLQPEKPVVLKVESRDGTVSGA
T2 sequence (P11712 whole entry): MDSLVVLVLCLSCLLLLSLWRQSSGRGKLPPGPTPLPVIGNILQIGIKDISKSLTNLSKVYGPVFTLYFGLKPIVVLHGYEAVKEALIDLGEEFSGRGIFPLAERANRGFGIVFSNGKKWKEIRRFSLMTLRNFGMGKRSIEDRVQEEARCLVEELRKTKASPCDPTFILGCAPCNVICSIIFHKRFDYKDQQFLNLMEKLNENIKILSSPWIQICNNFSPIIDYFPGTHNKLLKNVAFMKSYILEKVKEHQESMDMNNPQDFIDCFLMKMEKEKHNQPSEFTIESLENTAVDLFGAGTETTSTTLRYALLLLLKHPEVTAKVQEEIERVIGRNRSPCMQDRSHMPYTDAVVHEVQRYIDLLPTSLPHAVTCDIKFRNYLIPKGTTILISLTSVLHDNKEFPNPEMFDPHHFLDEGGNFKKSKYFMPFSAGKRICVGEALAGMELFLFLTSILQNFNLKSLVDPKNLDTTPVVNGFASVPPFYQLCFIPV
Sequence of Alpha-1B adrenergic receptor (Homo sapiens) (P35368 whole entry): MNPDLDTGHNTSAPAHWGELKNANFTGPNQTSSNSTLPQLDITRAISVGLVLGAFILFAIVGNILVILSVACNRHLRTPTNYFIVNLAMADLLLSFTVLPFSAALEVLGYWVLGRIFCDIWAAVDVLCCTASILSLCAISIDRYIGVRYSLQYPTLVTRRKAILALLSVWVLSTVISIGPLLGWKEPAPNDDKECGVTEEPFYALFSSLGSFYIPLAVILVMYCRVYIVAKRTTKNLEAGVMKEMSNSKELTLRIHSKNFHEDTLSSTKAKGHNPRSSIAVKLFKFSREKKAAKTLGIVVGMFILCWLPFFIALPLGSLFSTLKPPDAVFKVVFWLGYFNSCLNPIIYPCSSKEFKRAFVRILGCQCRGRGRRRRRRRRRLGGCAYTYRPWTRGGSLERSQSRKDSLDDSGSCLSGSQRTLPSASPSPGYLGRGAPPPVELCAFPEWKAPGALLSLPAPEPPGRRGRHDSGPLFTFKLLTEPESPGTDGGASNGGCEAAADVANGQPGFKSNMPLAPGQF
Sequence of Cytochrome P450 2D6 (P10635 whole entry): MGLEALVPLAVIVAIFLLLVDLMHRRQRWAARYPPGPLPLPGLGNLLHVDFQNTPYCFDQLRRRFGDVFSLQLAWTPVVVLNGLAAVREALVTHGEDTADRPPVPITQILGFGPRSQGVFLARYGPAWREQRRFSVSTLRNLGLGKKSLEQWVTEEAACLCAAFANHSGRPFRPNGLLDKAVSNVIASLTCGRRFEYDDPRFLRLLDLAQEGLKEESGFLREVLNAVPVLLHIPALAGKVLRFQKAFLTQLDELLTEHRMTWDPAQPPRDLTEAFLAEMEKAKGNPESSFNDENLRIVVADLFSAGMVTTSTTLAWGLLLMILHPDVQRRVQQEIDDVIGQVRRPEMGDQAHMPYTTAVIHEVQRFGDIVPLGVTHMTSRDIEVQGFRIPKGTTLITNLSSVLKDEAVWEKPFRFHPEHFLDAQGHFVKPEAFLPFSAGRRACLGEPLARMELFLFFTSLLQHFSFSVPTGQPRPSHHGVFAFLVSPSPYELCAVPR
Sequence of Mitogen-activated protein kinase 1 (P28482 whole entry): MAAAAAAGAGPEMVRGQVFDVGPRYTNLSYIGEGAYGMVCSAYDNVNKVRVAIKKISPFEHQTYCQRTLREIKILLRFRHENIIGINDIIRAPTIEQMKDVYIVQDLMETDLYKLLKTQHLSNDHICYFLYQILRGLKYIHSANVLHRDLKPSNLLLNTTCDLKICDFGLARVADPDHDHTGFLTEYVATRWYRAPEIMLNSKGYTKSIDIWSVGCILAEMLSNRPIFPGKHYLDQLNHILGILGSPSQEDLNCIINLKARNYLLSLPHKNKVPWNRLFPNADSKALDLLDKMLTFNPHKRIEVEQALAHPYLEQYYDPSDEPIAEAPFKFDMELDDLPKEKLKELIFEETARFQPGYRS
Sequence of Neuropeptide Y receptor type 5 (Homo sapiens) (Q15761 whole entry): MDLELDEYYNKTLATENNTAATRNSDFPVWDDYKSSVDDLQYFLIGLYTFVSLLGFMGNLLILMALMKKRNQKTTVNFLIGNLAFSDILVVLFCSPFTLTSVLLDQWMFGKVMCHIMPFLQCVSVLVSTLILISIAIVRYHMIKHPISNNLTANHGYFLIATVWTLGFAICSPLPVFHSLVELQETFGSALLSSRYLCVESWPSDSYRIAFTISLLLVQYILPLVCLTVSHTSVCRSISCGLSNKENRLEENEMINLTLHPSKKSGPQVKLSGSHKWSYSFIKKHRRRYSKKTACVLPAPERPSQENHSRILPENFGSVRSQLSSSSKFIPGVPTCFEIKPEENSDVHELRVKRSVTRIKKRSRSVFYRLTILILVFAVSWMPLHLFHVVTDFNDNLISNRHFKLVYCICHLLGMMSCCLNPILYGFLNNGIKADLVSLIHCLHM
Sequence of RAC-alpha serine/threonine-protein kinase (P31749 whole entry): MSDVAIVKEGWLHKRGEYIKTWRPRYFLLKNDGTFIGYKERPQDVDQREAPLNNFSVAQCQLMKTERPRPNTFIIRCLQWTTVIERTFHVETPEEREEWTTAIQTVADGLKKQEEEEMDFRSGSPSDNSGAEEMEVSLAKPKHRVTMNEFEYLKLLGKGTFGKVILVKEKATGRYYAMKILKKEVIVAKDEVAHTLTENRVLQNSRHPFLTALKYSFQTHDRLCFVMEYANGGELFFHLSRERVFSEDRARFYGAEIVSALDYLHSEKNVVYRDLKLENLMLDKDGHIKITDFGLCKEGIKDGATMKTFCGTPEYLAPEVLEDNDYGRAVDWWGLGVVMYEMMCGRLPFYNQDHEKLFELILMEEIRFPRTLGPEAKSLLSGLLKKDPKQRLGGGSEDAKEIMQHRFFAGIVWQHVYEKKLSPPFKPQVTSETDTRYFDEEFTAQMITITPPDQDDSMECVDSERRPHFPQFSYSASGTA
Sequence of Muscarinic acetylcholine receptor M2 (Homo sapiens) (P08172 whole entry): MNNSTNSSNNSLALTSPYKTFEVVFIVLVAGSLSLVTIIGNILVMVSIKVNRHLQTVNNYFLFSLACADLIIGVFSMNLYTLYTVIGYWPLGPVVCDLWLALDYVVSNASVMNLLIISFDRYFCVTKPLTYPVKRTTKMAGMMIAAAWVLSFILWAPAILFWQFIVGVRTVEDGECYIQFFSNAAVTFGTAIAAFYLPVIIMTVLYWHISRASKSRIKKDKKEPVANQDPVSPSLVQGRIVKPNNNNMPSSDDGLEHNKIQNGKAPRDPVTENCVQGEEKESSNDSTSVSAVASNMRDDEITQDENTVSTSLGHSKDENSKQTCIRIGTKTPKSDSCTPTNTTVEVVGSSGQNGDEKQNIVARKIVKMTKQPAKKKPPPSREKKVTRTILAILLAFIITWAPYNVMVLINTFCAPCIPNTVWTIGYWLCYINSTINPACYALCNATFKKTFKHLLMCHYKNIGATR

COc1ccc2c(c1)C(=O)N(c1nc(C(=O)Nc3cnccc3N3CCNCC3)cs1)C2 gave a concentration at 1 h [1] of 57 ng/mL, an IC50 [2] of 26 µM and a concentration at 6 h [3] of 252 ng/mL. For the same compound, the IC50 [4] was 4.8 µM, the inhibition at 5 min, 1 µM (hERG (KCNH2) [5]) was 82% and the inhibition at 10 µM (hERG (KCNH2) [6]) was 42%. For the same compound, the inhibition at 5 ug/mL (hERG (KCNH2) [7]) was 65%, the inhibition at 1.5 ug/mL (hERG (KCNH2) [8]) was 24% and the inhibition [9] was 22.6%. It also gave an IC50 (Cytochrome P450 2C9 [10]) of over 30 µM, an IC50 (Cytochrome P450 3A4 [11]) of over 30 µM and an IC50 (Cytochrome P450 2C9 [12]) of over 30 µM. It also gave an IC50 (Cytochrome P450 2D6) of over 30 µM, an IC50 (Cytochrome P450 3A4 [13]) of over 30 µM and a Tmax [14] of 6 h. For the same compound, the Cmax [15] was 600 nM, the AUC [16] was 7.2 µM·h and the inhibition [17] was 20.4%. For the same compound, the inhibition [18] was 6.1%, the inhibition [19] was 10.9% and the inhibition [20] was 25.7%. For the same compound, the inhibition [21] was 12.8%, the inhibition [22] was 13.2% and the inhibition [23] was 14.4%. For the same compound, the inhibition [24] was 10.1%, the inhibition [25] was 3.5% and the inhibition [26] was 8%. For the same compound, the concentration at 2 h [27] was 150 ng/mL, the inhibition [28] was 13.8% and the inhibition [29] was 4.2%. For the same compound, the inhibition [30] was 21.8%, the inhibition [31] was -3.2% and the IC50 [32] was 1.3 µM. It also gave an IC50 [33] of 8.9 µM, an IC50 [34] of 6.8 µM and an IC50 [35] of over 30 µM. The IC50 [36] was over 30 µM, the IC50 [37] was 2.1 µM and the IC50 [38] was 9.5 µM. The IC50 [39] was over 30 µM, the IC50 [40] was 1.1 µM and the IC50 [41] was 20 µM. It also gave an IC50 [42] of 30 µM, an IC50 [43] of over 30 µM and an IC50 [44] of over 30 µM.
